# In PMC7821153 (Chemical Biology & Drug Design, 2020):
# Columns and labels:
# Assay type in all cases: cell-based
# [1] = tested on: HIV-1 DOR-resistant mutant L234I; test: Single-round infectivity assay, L234I; details: read-out: EC50 L234I; single-round infection, n = 3
# Method in brief: (§1)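 Single-round infection with the HIV-1-based vector pNLNgoMIVR-ΔENV.LUC (Env-deleted, luciferase-carrying) bearing the indicated RT mutation(s), used to derive EC50. The mutant vectors are previously described constructs.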
# [2] = tested on: HIV-1 RT-resistant mutant M184V; test: Single-round infectivity assay, M184V; details: read-out: EC50 M184V; single-round infection, n = 3
# Method in brief: as §1
# [3] = tested on: HIV-1 NNRTI-resistant mutant V106A/G190A/F227L; test: Single-round infectivity assay, V106A/G190A/F227L; details: Human immunodeficiency virus 1, read-out: EC50 V106A/G190A/F227L
# Method in brief: as §1
# [4] = tested on: HIV-1 RT-resistant mutant D67E; test: Single-round infectivity assay, D67E; details: read-out: EC50 D67E; single-round infection, n = 3
# Method in brief: as §1
# [5] = tested on: HIV-1 NNRTI-resistant mutant H221Y; test: Single-round infectivity assay, H221Y; details: Human immunodeficiency virus 1, read-out: EC50 H221Y
# Method in brief: as §1
# [6] = tested on: HIV-1 NNRTI-resistant mutant E138K; test: Single-round infectivity assay, E138K; details: Human immunodeficiency virus 1, read-out: EC50 E138K
# Method in brief: as §1
# [7] = tested on: HIV-1 NNRTI-resistant mutant Y188L; test: Single-round infectivity assay, Y188L; details: Human immunodeficiency virus 1, read-out: EC50 Y188L
# Method in brief: as §1
# [8] = tested on: HIV-1 RT-resistant mutant E40K; test: Single-round infectivity assay, E40K; details: read-out: EC50 E40K; single-round infection, n = 3
# Method in brief: as §1
# [9] = tested on: HIV-1 NNRTI-resistant mutant K103N; test: Single-round infectivity assay, K103N; details: Human immunodeficiency virus 1, read-out: EC50 K103N
# Method in brief: as §1
# [10] = tested on: HIV-1 NNRTI-resistant mutant G190A; test: Single-round infectivity assay, G190A; details: read-out: EC50 G190A; single-round infection, n = 3
# Method in brief: as §1
# [11] = tested on: HIV-1 RT-resistant mutant K101E; test: Single-round infectivity assay, K101E; details: Human immunodeficiency virus 1, read-out: EC50 K101E
# Method in brief: as §1
# [12] = Cellular cytotoxicity, ATP-dependent luminescence assay
# Method in brief: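 Cytotoxicity measured by ATP-dependent luminescence, with CC50 derived. Values are from three independent experiments (n = 3), and standard deviations are reported.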
# [13] = tested on: HIV-1 NNRTI-resistant mutant K103N/Y181C; test: Single-round infectivity assay, K103N/Y181C; details: Human immunodeficiency virus 1, read-out: EC50 K103N/Y181C
# Method in brief: as §1
# [14] = tested on: HIV-1 NNRTI-resistant mutant G190S; test: Single-round infectivity assay, G190S; details: read-out: EC50 G190S; single-round infection, n = 3
# Method in brief: as §1
# [15] = tested on: HIV-1 NNRTI-resistant mutant L100I/K103N; test: Single-round infectivity assay, L100I/K103N; details: Human immunodeficiency virus 1, read-out: EC50 L100I/K103N
# Method in brief: as §1
# [16] = tested on: WT HIV-1; test: Single-round infectivity assay, WT RT vector
# Method in brief: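 Single-round infection with an HIV-1-based vector (pNLNgoMIVR-ΔENV.LUC, Env-deleted, luciferase-carrying) with wild-type RT, used to derive EC50. Therapeutic index is calculated from CC50 (ATP-dependent luminescence assay) and wild-type EC50. Three independent experiments (n = 3), with standard deviations.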
# [17] = tested on: HIV-1 RT-resistant mutant K101E/M184I; test: Single-round infectivity assay, K101E/M184I; details: read-out: EC50 K101E/M184I; single-round infection, n = 3
# Method in brief: as §1
# [18] = tested on: HIV-1 NNRTI-resistant mutant Y181C; test: Single-round infectivity assay, Y181C; details: Human immunodeficiency virus 1, read-out: EC50 Y181C
# Method in brief: as §1
# [19] = tested on: HIV-1 NNRTI-resistant mutant L100I; test: Single-round infectivity assay, L100I; details: Human immunodeficiency virus 1, read-out: EC50 L100I
# Method in brief: as §1
# [20] = tested on: HIV-1 NNRTI-resistant mutant K103N/P225H; test: Single-round infectivity assay, K103N/P225H; details: Human immunodeficiency virus 1, read-out: EC50 K103N/P225H
# Method in brief: as §1
# [21] = tested on: HIV-1 NNRTI-resistant mutant P236L; test: Single-round infectivity assay, P236L; details: read-out: EC50 P236L; single-round infection, n = 3
# Method in brief: as §1
# [22] = tested on: HIV-1 NNRTI-resistant mutant M230L; test: Single-round infectivity assay, M230L; details: Human immunodeficiency virus 1, read-out: EC50 M230L
# Method in brief: as §1
# [23] = tested on: HIV-1 RT-resistant mutant K101E/M184V; test: Single-round infectivity assay, K101E/M184V; details: read-out: EC50 K101E/M184V; single-round infection, n = 3
# Method in brief: as §1
smiles,measurement,setting,value
"Cc1cc(/C=C/C#N)cc(C)c1-n1cnc2cnc(Nc3ccc4cc(C#N)ccc4c3)nc21 [Compound 10, (E)‐6‐((9‐(4‐(2‐cyanovinyl)‐2,6‐dimethylphenyl)‐9H‐purin‐2‐yl)amino)‐2‐naphthonitrile]",EC50,[1],2.3 ± 0.2 nM
same,EC50,[2],3.1 ± 0.4 nM
same,EC50,[3],7 ± 0.5 nM
same,EC50,[4],10 ± 1.9 nM
same,EC50,[5],3.4 ± 0.3 nM
same,EC50,[6],32.7 ± 4.4 nM
same,EC50,[7],180 ± 14.7 nM
same,EC50,[8],4.2 ± 0.7 nM
same,EC50,[9],24.5 ± 4.9 nM
same,EC50,[10],1.6 ± 0.3 nM
same,EC50,[11],13.4 ± 1 nM
same,CC50,[12],10.8 ± 1.2 µM
same,EC50,[13],468 ± 88.8 nM
same,EC50,[14],2.1 ± 0.1 nM
same,EC50,[15],386 ± 19.9 nM
same,EC50,"[16]; Human immunodeficiency virus 1, read-out: EC50 WT",2.3 ± 0.2 nM
same,TI (therapeutic index),[16]; calculated from CC50 and WT EC50,"4,696"
same,EC50,[17],14 ± 0.1 nM
same,EC50,[18],47.7 ± 7.8 nM
same,EC50,[19],24.2 ± 6.1 nM
same,EC50,[20],103 ± 8.1 nM
same,EC50,[21],1.6 ± 0.1 nM
same,EC50,[22],33.8 ± 2.7 nM
same,EC50,[23],4.7 ± 0.8 nM
